From ChEMBL document CHEMBL2203099, “Identification of a crucial amino acid in the helix position 6.51 of human tachykinin neurokinin 1 and 3 receptors contributing to the insurmountable mode of antagonism by dual NK₁/NK₃ antagonists” (J Med Chem, 2012)
Substitutions are numbered along the chain they refer to. Activity calls are given as the source filed them. The rule behind the calls is not given here.

Experiments:
Neuromedin-K receptor [1] = target: Neuromedin-K receptor (Homo sapiens, UniProt P29371, Y247A); assay: Binding affinity to human NK3 Y247A mutant expressed in HEK293 cells
Neuromedin-K receptor [2] = target: T1, Neuromedin-K receptor (Homo sapiens, UniProt P29371); assay: Displacement of [3H]osanetant from wild type human NK3 receptor expressed in HEK293 cells; format: cell-based
T1 sequence (P29371 whole entry): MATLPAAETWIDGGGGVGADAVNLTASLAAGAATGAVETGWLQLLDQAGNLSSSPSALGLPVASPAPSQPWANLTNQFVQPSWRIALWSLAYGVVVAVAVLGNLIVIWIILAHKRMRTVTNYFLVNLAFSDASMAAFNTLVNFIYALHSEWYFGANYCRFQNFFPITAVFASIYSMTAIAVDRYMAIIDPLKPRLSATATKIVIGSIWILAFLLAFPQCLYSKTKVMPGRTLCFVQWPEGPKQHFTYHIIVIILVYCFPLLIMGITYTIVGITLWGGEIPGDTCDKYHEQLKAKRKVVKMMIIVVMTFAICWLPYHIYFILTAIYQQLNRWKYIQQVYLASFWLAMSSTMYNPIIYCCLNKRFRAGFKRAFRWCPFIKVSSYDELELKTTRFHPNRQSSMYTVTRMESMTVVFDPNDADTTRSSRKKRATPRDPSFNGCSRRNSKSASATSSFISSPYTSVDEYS

Substance-P receptor [3] = target: T2, Substance-P receptor (Homo sapiens, UniProt P25103); assay: Noncompetitive inhibition of wild type human NK1 receptor expressed in HEK293 cells assessed as decrease in SP1-induced [3H]IP accumulation after 20 mins; format: cell-based
Substance-P receptor [4] = target: T2, Substance-P receptor
[5] = tested on: T3, Neuromedin-K receptor (Homo sapiens), P29371 [Y315F]; assay: Antagonist activity at human NK3 Y315F6.51 mutant expressed in HEK293 cells assessed as decrease in [MePhe7]NKB-induced [3H]IP accumulation at 10 nM after 20 mins; format: functional, cell-based
T3 sequence (whole entry): T1 sequence (P29371 whole entry) with Y315F

[6] = tested on: T3, Neuromedin-K receptor (Homo sapiens), P29371 [Y315F]; assay: Noncompetitive inhibition at human NK3 Y315F6.51 mutant expressed in HEK293 cells assessed as decrease in [MePhe7]NKB-induced [3H]IP accumulation after 20 mins; format: cell-based
In short: (§1)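 HEK293 cells transiently expressing human NK3 WT or mutant, labeled with myo-[³H]inositol in LiCl buffer. Antagonist preincubated 20 min at 37 °C, then [MePhe⁷]NKB (0.01 nM–1 μM) added for 45 min at 37 °C. [³H]IP read by SPA beads. Schild analysis of EC50 shift and Emax depression across increasing antagonist concentrations gives pA2, slope and mode of antagonism.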

Neuromedin-K receptor [7] = target: T4, Neuromedin-K receptor (Homo sapiens, UniProt P29371, Y315F); assay: Displacement of radioligand [3H]osanetant at human NK3 Y315F6.51 mutant expressed in HEK293 cells; format: cell-based
Substance-P receptor [8] = target: T5, Substance-P receptor (Homo sapiens, UniProt P25103, F264Y); assay: Displacement of radioligand [3H]SP from human NK1 F264Y6.51 mutant expressed in HEK293 cells; format: cell-based
In short: (§2)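 Membranes from transiently transfected HEK293 cells, 2.5 μg protein/well, in 50 mM HEPES pH 7.4 with 3 mM MnCl2, phosphoramidon, leupeptin and 0.04% BSA. 10 competitor concentrations (0.0003–10 μM), 90 min at rt. Nonspecific binding with 10 μM NK1 antagonist. Filtration, then scintillation counting. Ki by Cheng–Prusoff. Three experiments, each in duplicate.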

HEK293 = assay: Selectivity ratio of Ki for wild type human NK3 receptor expressed in HEK293 cells to Ki for human NK3 Y315F6.51 mutant expressed in HEK293 cells; format: cell-based
[9] = target: T6, Neuromedin-K receptor (Homo sapiens) (UniProt P29371); assay: Noncompetitive inhibition at wild type human NK3 expressed in HEK293 cells assessed as decrease in [MePhe7]NKB-induced [3H]IP accumulation after 20 mins; format: cell-based
T6 sequence (whole entry): T1 sequence (P29371 whole entry)
In short: as §1

Substance-P receptor [10] = target: T2, Substance-P receptor; assay: Displacement of radioligand [3H]SP from wild type human NK1 receptor expressed in HEK293 cells; format: cell-based
In short: as §2

Substance-P receptor [11] = target: T5, Substance-P receptor; assay: Partial noncompetitive inhibition of human F264Y6.51 mutant expressed in HEK293 cells assessed as decrease in SP1-induced [3H]IP accumulation after 20 mins; format: cell-based; conditions: read-out: pA2 (converted)
Neuromedin-K receptor [12] = target: T1, Neuromedin-K receptor; assay: Competitive inhibition at wild type human NK3 expressed in HEK293 cells assessed as decrease in [MePhe7]NKB-induced [3H]IP accumulation after 20 mins; format: cell-based; conditions: read-out: pA2 (converted)
In short: as §1

Neuromedin-K receptor [13] = target: T4, Neuromedin-K receptor; assay: Competitive inhibition at human NK3 Y315F6.51 mutant expressed in HEK293 cells assessed as decrease in [MePhe7]NKB-induced [3H]IP accumulation after 20 mins; format: cell-based; conditions: read-out: pA2 (converted)
In short: as §1

[14] = tested on: Substance-P receptor (Homo sapiens), P25103 [F264Y]; assay: Noncompetitive inhibition of human NK1 F264Y6.51 mutant receptor expressed in HEK293 cells assessed as decrease in SP1-induced [3H]IP accumulation after 20 mins; format: cell-based
Chain of Substance-P receptor (Homo sapiens), P25103 [F264Y] (P25103 whole entry F264Y): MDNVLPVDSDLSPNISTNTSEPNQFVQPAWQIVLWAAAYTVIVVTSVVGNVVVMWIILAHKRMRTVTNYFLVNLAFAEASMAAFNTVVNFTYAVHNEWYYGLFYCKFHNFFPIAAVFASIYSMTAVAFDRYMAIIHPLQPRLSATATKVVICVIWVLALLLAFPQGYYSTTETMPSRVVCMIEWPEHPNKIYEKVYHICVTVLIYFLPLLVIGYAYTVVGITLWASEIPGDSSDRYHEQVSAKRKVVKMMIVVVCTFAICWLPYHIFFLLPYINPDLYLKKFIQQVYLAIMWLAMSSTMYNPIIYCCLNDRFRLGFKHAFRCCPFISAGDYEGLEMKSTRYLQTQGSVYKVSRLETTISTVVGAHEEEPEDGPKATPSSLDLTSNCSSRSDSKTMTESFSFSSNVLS

T2 sequence (P25103 whole entry): as the sequence (P25103 whole entry F264Y) above, with Y264F counted along it
T4 sequence (P29371 whole entry Y315F): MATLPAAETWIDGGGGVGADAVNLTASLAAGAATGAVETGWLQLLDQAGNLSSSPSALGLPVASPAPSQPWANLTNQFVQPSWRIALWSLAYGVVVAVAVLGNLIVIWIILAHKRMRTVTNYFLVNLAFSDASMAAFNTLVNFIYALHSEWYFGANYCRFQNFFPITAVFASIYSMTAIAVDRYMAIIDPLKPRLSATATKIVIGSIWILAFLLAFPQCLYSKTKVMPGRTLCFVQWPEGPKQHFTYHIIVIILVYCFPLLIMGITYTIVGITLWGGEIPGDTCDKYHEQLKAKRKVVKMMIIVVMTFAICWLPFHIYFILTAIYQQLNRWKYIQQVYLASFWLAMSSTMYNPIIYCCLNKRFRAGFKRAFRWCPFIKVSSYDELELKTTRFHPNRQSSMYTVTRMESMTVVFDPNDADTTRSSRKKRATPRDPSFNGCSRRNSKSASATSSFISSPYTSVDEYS
T5 sequence (P25103 whole entry F264Y): as the sequence (P25103 whole entry F264Y) above
Chain of Neuromedin-K receptor (Homo sapiens, UniProt P29371, Y247A) (P29371 whole entry Y247A): as the sequence (P29371 whole entry Y315F) above, with Y247A, F315Y counted along it

Ki (Neuromedin-K receptor [2]) | inhibition (Substance-P receptor [3]) | Ki (Neuromedin-K receptor [7]) | Ki (Substance-P receptor [8]) | Ki (Substance-P receptor [10]) | Compound | Ratio Ki (HEK293) | also measured
– | – | – | – | – | [3H]c1cccc(C2(N(C)C(C)=O)CCN(CCC[C@]3(c4ccc(Cl)c(Cl)c4)CCCN(C(=O)c4ccccc4)C3)CC2)c1 | – | Kd (Neuromedin-K receptor [1]): Not Active
454 nM | Active | – | – | – | C[C@@H](O[C@H]1OCCN(Cc2n[nH]c(=O)[nH]2)[C@H]1c1ccc(F)cc1)c1cc(C(F)(F)F)cc(C(F)(F)F)c1 [APREPITANT] | – | T1/2 (Substance-P receptor [4]): 2.57 h
1.5 nM | Active | 0.6 nM | 2.8 nM | 1.4 nM | Cc1cc(F)ccc1-c1cc(N2CCC[C@H]2CO)ncc1N(C)C(=O)C(C)(C)c1cc(C(F)(F)F)cc(C(F)(F)F)c1 | 2.5 | Activity [5]: Active; inhibition [6]: Active; inhibition [9]: Active; Kb (Substance-P receptor [11]): 39.8 nM
3.5 nM | Active | 1 nM | 1.7 nM | 1.4 nM | Cc1cc(F)ccc1-c1cc(N2CCC3(CC2)OCCS3(=O)=O)ncc1N(C)C(=O)C(C)(C)c1cc(C(F)(F)F)cc(C(F)(F)F)c1 | 3.5 | Kb (Neuromedin-K receptor [12]): 97.7 nM; Kb (Neuromedin-K receptor [13]): 37.2 nM; inhibition [14]: Active

Compound | Ki (Neuromedin-K receptor [2]) | inhibition (Substance-P receptor [3]) | Ki (Neuromedin-K receptor [7]) | Ki (Substance-P receptor [8]) | Ki (Substance-P receptor [10]) | Ratio Ki (HEK293) | also measured
COc1ccccc1CN[C@H]1C2CCN(CC2)[C@H]1C(c1ccccc1)c1ccccc1 [CP-96345] | > 10000 nM | – | – | – | – | – | –
